IDH1 R132H inh = inhibitors of human IDH1 R132H; inhibition, % at 10 µM; IDH1 R132H reductase, diaphorase/resazurin fluorescence, 60 min; AID 624101; 0.18% of 70,000 active; in the data active = inhibition above about 34%; inconclusive = no clear call, values can overlap the other calls; inactive = below about 11%;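 also: 0% = DMSO and 100% = no enzyme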
Target sequence (O75874 whole entry R132H): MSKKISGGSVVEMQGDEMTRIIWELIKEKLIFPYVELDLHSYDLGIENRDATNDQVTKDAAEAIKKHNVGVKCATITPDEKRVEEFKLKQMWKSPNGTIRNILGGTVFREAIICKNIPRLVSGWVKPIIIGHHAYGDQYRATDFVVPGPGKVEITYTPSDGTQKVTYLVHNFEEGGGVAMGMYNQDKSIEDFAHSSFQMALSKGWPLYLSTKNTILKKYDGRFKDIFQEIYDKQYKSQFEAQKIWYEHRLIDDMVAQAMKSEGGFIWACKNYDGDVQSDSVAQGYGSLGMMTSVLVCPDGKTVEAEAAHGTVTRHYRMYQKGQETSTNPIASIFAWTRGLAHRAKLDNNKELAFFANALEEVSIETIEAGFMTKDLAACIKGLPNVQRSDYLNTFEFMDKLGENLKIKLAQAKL
T cruzi growth-1 = blocks T. cruzi growth in NIH3T3 culture; T. cruzi beta-gal in NIH3T3, GalScreen luminescence, 90 h; inhibition, % at 8.34 µM; 5.9% of 77,000 active;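 active = mean inhibition above about 93%, with at least 55% of replicates each passing it, limit read from the data, passing the limit was not always enough; inconclusive = only one of those two conditions holds; inactive = neither condition holds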
GASC1 inh = KDM4C (human) demethylase inhibition. GST-KDM4C 2-372, H3K9me3 peptide, LANCE TR-FRET. inhibition, % at 12.5 µM. 0.15% of 96,000 active. AID 720574;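 active = mean replicate inhibition above about 25%, with at least 55% of replicates also reaching it, limit read from the data, passing the limit was not always enough; inconclusive = only one of those two conditions met; inactive = neither condition met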
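Material: GST-tagged GASC-1 (JMJD2C) catalytic fragment, aa 2-372 / Quantity: enzyme final amount 10 nM / Medium: HEPES buffer, pH 7.5, plus ascorbate / Doses: one test concentration per compound / Incubation: 30 min reaction, 60 min detection, RT / Measured by: LANCE TR-FRET / Read-out: inhibition from TR-FRET ratio decrease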
Pf Dd2 inh = blocks growth of Plasmodium falciparum Dd2 parasites | activity change, % at 10 µM | P. falciparum Dd2 growth, SYBR Green, 72 h; hits give low values | 2.3% of 94,000 active; in the data active = activity change below about -80%; inconclusive = no clear call, values can overlap the other calls
T cruzi growth-2 = Trypanosoma cruzi proliferation inhibition. shares compounds with T cruzi growth-1. T. cruzi beta-gal in NIH3T3, GalScreen luminescence, 90 h. inhibition, % at 8.35 µM. 72% of 5,600 active. AID 651739;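 active = mean replicate inhibition above about 95% and at least 55% of replicates individually reaching it, limit read from the data; inconclusive = only one of the two criteria is met; inactive = neither criterion is met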
T cruzi growth-3 = inhibitors of T. cruzi proliferation. shares compounds with T cruzi growth-1. T. cruzi beta-gal in NIH3T3, GalScreen luminescence, 90 h. inhibition, % at 2.09 µM. 21% of 5,600 active;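 active = mean inhibition above about 95%, with at least 55% of replicates also reaching it, limit read from the data; inconclusive = meets just one of the two conditions; inactive = meets neither condition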;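 also: plate controls were neutral control median for no effect and positive control median for full effect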
3T3 cytotox = cytotoxicity in mouse NIH/3T3 fibroblasts; shares compounds with T cruzi growth-1; NIH/3T3 viability, CellTiter-Glo ATP luminescence, 90 h; cytotoxicity (signal decrease), % at 8.35 µM; 14% of 5,600 active;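 active = mean signal decrease across replicates above about 35% based on untreated-well scatter, with enough replicates individually passing, limit read from the data; inconclusive = no rule stated though some were filed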;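 also: 0% = median of neutral control wells and 100% = median of positive control wells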
3T3 cytotox 2 = cytotoxicity in mouse NIH/3T3 fibroblasts | inhibition, % at 24.9 µM | shares compounds with T cruzi growth-1 | NIH/3T3 viability, CellTiter-Glo ATP luminescence, 90 h | 56% of 5,600 active;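 active = mean loss of cell viability signal at or above a set limit, and enough replicates individually reaching it; inconclusive = meets only the mean limit or only the replicate share; inactive = meets neither condition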;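 also: 0% = median of neutral control wells and 100% = median of positive control wells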
Starred values were filed as active, the others as inactive; u = inconclusive; x = no result shown. Hits are enriched below; roughly 5.9% of the tested compounds scored in any of these assays.

SMILES	IDH1 R132H inh	T cruzi growth-1	GASC1 inh	Pf Dd2 inh	T cruzi growth-2	T cruzi growth-3	3T3 cytotox	3T3 cytotox 2
C[C@H]1CN([C@@H](C)CO)S(=O)(=O)c2ccc(C#CCN(C)C)cc2O[C@@H]1CN(C)C(=O)C1CCC1	x	104.8*	-0.7	1.1	105.6*	94.8	3.3	-9.5
C[C@H]1CN([C@@H](C)CO)C(=O)c2cc(/C=C/c3ccccc3)cnc2O[C@@H]1CN(C)C(=O)Nc1ccccc1F	-1.5	125.7*	-1.6	-71.5	108.3*	106.6*	-2.0	13.7
C[C@@H]1CCCCO[C@@H](CN(C)S(=O)(=O)c2ccc(Cl)cc2)[C@H](C)CN([C@H](C)CO)C(=O)c2cc(NS(=O)(=O)c3cccs3)ccc2O1	x	u	-0.7	x	105.3*	85.9	-11.0	-9.7
C[C@H](CO)N1C[C@H](C)[C@H](CN(C)S(=O)(=O)c2ccc(F)cc2)Oc2ncc(C#Cc3ccccc3)cc2C1=O	-0.2	106.3*	-2.7	-66.7	u	77.5	7.3	28.1*
O=C(C1CCCC1)N1CC2(C1)[C@H](c1ccccc1)[C@H](CO)N2Cc1cncnc1	x	x	-0.6	20.9	x	x	x	x
C/C=C/c1ccc([C@@H]2[C@@H](CO)N(C(=O)CC)[C@H]2CNC(=O)CC2CC2)cc1	x	20.0	-0.8	20.2	x	x	x	x
CCN1[C@@H]2c3ccc(-c4ccccc4)c(=O)n3C[C@H]1[C@H](CO)[C@H]2C(=O)Nc1ccccc1	x	98.6*	-0.2	11.1	61.8	1.2	8.2	13.2
Cc1noc(C)c1S(=O)(=O)Nc1ccc2c(c1)C(=O)N([C@@H](C)CO)C[C@@H](C)[C@H](CN(C)S(=O)(=O)c1cn(C)cn1)O2	1.0	10.1	1.4	4.0	x	x	x	x
Cc1noc(C)c1S(=O)(=O)Nc1ccc2c(c1)C(=O)N([C@H](C)CO)C[C@@H](C)[C@@H](CN(C)S(=O)(=O)c1cn(C)cn1)OCCCC[C@@H](C)O2	x	26.4	0.1	-11.8	x	x	x	x
O=C(c1cccc(F)c1)N1CCCCN2[C@@H](CO)[C@H](c3ccc(-c4ccc(F)cc4)cc3)[C@@H]2C1	x	105.2*	x	-3.6	103.0*	35.1	32.8	106.4*
O=C(NCC[C@H]1CC[C@H](NS(=O)(=O)c2cccc(Cl)c2)[C@@H](CO)O1)c1cnccn1	-0.2	143.8*	-2.0	-2.1	21.1	-28.5	-16.2	18.2
OC[C@H]1[C@H](c2ccc(C#Cc3ccccc3F)cc2)[C@@H]2CN(CC3CCOCC3)CCCCN12	x	u	0.1	-69.2	106.1*	34.8	41.1*	105.6*
COc1cccc(-c2ccc3c(c2)[C@@H]2[C@@H](CCN2S(=O)(=O)c2ccc(F)cc2)[C@@H](CO)N3C)c1	x	79.7	-1.8	-20.5	x	x	x	x
O=C(C[C@@H]1C[C@H]2c3cc(NS(=O)(=O)c4ccc(F)cc4)ccc3O[C@H]2[C@H](CO)O1)NCc1ccccc1	0.0	-75.5	-2.6	-2.3	x	x	x	x
C[C@@H]1CCCCO[C@H](CN(C)C(=O)CCCN(C)C)[C@@H](C)CN([C@H](C)CO)C(=O)c2cc(NC(=O)c3ccccc3)ccc2O1	3.1	99.5*	1.9	8.3	23.2	-38.1	-11.4	9.4
C[C@H](CO)N1C[C@H](C)[C@@H](CN(C)C(=O)C2CCC2)Oc2ncc(C#Cc3ccccc3F)cc2C1=O	-0.1	103.5	-1.8	-31.9	x	x	x	x
C[C@@H]1CN([C@@H](C)CO)S(=O)(=O)c2ccc(-c3cccnc3)cc2O[C@@H]1CN(C)CC1CCOCC1	-0.3	x	1.6	-8.4	x	x	x	x
CCCC(=O)N1CCC2(CC1)CN(Cc1ccccc1F)[C@H](CO)c1c2c2ccc(OC)cc2n1C	x	x	-0.8	u	x	x	x	x
Cc1noc(C)c1NC(=O)N(C)C[C@@H]1Oc2ncc(C#CCC(C)C)cc2C(=O)N([C@@H](C)CO)C[C@H]1C	-3.8	66.2	-0.9	-7.4	x	x	x	x
C[C@@H]1CN([C@@H](C)CO)S(=O)(=O)c2ccc(C#CCN(C)C)cc2O[C@H]1CN(C)Cc1ccccc1F	-3.8	115.9*	0.4	-74.2	u	85.3	50.8*	105.1*
CC(C)CC#Cc1ccc2c(c1)O[C@H](CN(C)C(=O)Cc1ccccc1)[C@@H](C)CN([C@@H](C)CO)S2(=O)=O	0.1	126.9*	-0.8	-63.5	103.7*	111.2*	-1.9	104.5*
O=C(C[C@@H]1C[C@@H]2c3cc(NS(=O)(=O)c4ccc(F)cc4)ccc3O[C@@H]2[C@@H](CO)O1)NCc1ccc(-c2ccccc2)cc1	2.1	102.1*	x	-27.1	87.9	91.7	39.1*	45.1*
OC[C@H]1[C@H](c2ccc(-c3ccccc3)cc2)[C@@H]2CN(CCC(F)(F)F)CCCCN12	x	106.1*	-0.4	-64.6	99.8*	75.0	64.9*	102.4*
O=C([C@H]1[C@H](CO)[C@H]2Cn3c(cccc3=O)[C@@H]1N2CC1CC1)N1CCc2ccccc2C1	x	108.2*	1.0	x	82.6	40.1	6.8	15.7
CCCN(C)C[C@@H]1OCCCC[C@@H](C)Oc2ccc(NS(=O)(=O)c3ccc(C)cc3)cc2C(=O)N([C@@H](C)CO)C[C@@H]1C	0.8	52.0	0.5	-62.7	x	x	x	x
SMILES	IDH1 R132H inh	T cruzi growth-1	GASC1 inh	Pf Dd2 inh	T cruzi growth-2	T cruzi growth-3	3T3 cytotox	3T3 cytotox 2
CCC(=O)N1CCCCN2[C@@H](CO)[C@H](c3ccc(-c4cccc(C(=O)N(C)C)c4)cc3)[C@@H]2C1	x	99.7*	-0.3	30.2	96.4*	83.8	4.4	20.7
CN(C)C(=O)c1ccc(-c2ccc([C@H]3[C@H](CO)N4CCCCN(C(=O)C5CC5)C[C@@H]34)cc2)cc1	x	u	-0.6	-77.2	100.0*	79.9	-25.9	9.9
C[C@@H]1CCCCO[C@H](CN(C)S(=O)(=O)c2ccccc2)[C@H](C)CN([C@H](C)CO)C(=O)c2cc(NC(=O)Nc3cccc4ccccc34)ccc2O1	2.4	107.8*	-2.5	-70.6	105.8*	109.9*	11.6	u
C/C=C/c1ccc2c(c1)O[C@H](CN(C)C(=O)c1ccncc1)[C@@H](C)CN([C@H](C)CO)S2(=O)=O	-0.3	60.6	0.2	4.2	x	x	x	x
CCCC#Cc1ccc([C@H]2[C@H](CO)N3CCCCN(S(=O)(=O)Cc4ccccc4)C[C@@H]23)cc1	x	97.3*	-2.2	-34.0	101.4*	61.0	39.3*	104.1*
COc1ccc2c3c([nH]c2c1)[C@@H](CO)N(C(=O)Nc1ccc(F)cc1)CC31CCN(C(=O)Cc2ccncc2)CC1	x	x	0.4	-76.0	x	x	x	x
C[C@@H]1CN([C@@H](C)CO)C(=O)c2cccc(NC(=O)C3CCOCC3)c2O[C@H]1CN(C)Cc1ccc(Oc2ccccc2)cc1	-3.8	85.2	-0.9	-59.7	x	x	x	x
Cc1noc(C)c1NC(=O)N(C)C[C@H]1Oc2ccc(NC(=O)C3CC3)cc2CC(=O)N([C@H](C)CO)C[C@H]1C	x	7.3	-2.6	-32.7	x	x	x	x
C[C@@H]1CN([C@@H](C)CO)C(=O)c2c(c3ccccc3n2C)-c2ccccc2CO[C@H]1CN(C)S(=O)(=O)c1ccc(F)cc1	x	69.6	1.1	-53.8	x	x	x	x
Cn1c(=O)c2c(nc(SCC(N)=O)n2Cc2ccccc2F)n(C)c1=O	0.0	x	x	x	x	x	x	x

Source: PubChem
